Assays:
[1] = system: OVCAR-4; assay: Cytotoxicity against human OVCAR4 cells; type: cell-based
[2] = system: KM12; assay: Cytotoxicity against human KM12 cells; type: cell-based
[3] = system: SR; assay: Antiproliferative activity against human SR cells by SRB assay; type: functional
How it was run: (§1)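 Cell growth was tested in the NIH in vitro disease-oriented human tumor cell line screen, which NCI ran for these compounds. Compounds were tested at five concentrations (100, 10, 1.0, 0.1 and 0.01 μM), and growth was read by SRB signal. GI50 is the drug concentration that reduces growth of treated cells to half that of control cells during drug incubation.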

[4] = system: HCT-116; assay: Cytotoxicity against human HCT116 cells; type: cell-based
How it was run: (§2)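 Tested in the NCI in vitro disease-oriented human tumour cell line screen, with screening performed by NCI. Growth was read by SRB signal over the drug incubation period at five concentrations: 100, 10, 1.0, 0.1 and 0.01 μM. GI50 is the concentration that reduces growth of treated cells to half that of control cells.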

[5] = system: NCI-H322M; assay: Cytotoxicity against human NCI-H322M cells; type: cell-based
[6] = system: UACC-257; assay: Antiproliferative activity against human UACC257 cells by SRB assay; type: functional; how it was run: as §1
[7] = system: COLO 205; assay: Cytotoxicity against human COLO205 cells; type: cell-based; how it was run: as §2
[8] = system: Malme-3M; assay: Cytotoxicity against human MALME-3M cells; type: cell-based; how it was run: as §2
[9] = system: SNB-75; assay: Antiproliferative activity against human SNB75 cells by SRB assay; type: functional; how it was run: as §1
[10] = system: 786-0; assay: Cytotoxicity against human 786-0 cells; type: cell-based
[11] = system: UO-31; assay: Cytotoxicity against human UO31 cells; type: cell-based
How it was run: (§3)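 Screened by NCI in its in vitro disease-oriented human tumour cell line panel. Compounds tested at five concentrations (100, 10, 1.0, 0.1 and 0.01 μM). Growth read by sulforhodamine B (SRB) signal. GI50 is the concentration reducing growth of treated cells to half that of control cells during the drug incubation.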

[12] = system: UO-31; assay: Antiproliferative activity against human UO31 cells by SRB assay; type: functional; how it was run: as §1
[13] = system: SK-MEL-28; assay: Cytotoxicity against human SK-MEL-28 cells; type: cell-based
[14] = system: HL-60(TB); assay: Cytotoxicity against human HL-60(TB) cells; type: cell-based
[15] = system: CCRF-CEM; assay: Antiproliferative activity against human CCRF-CEM cells by SRB assay; type: functional
How it was run: (§4)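 Tested in the NCI in vitro human tumor cell line screen, run by the National Cancer Institute. Each compound was given at five concentrations (100, 10, 1.0, 0.1 and 0.01 μM). GI50 is the drug concentration that reduces growth of treated cells to half that of control cells during drug incubation, judged from the SRB signal.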

[16] = system: OVCAR-3; assay: Antiproliferative activity against human OVCAR3 cells by SRB assay; type: functional; how it was run: as §4
[17] = system: UACC-62; assay: Antiproliferative activity against human UACC62 cells by SRB assay; type: functional; how it was run: as §1
[18] = system: PC-3; assay: Cytotoxicity against human PC3 cells; type: cell-based
[19] = system: RPMI-8226; assay: Antiproliferative activity against human RPMI8226 cells by SRB assay; type: functional; how it was run: as §4
[20] = system: SF-295; assay: Cytotoxicity against human SF295 cells; type: cell-based; how it was run: as §2
[21] = system: HL-60(TB); assay: Antiproliferative activity against human HL-60(TB) cells by SRB assay; type: functional; how it was run: as §2
[22] = system: SF-539; assay: Cytotoxicity against human SF539 cells; type: cell-based; how it was run: as §2
[23] = system: RPMI-8226; assay: Cytotoxicity against human RPMI8226 cells; type: cell-based; how it was run: as §2
[24] = system: KM12; assay: Antiproliferative activity against human KM12 cells by SRB assay; type: functional; how it was run: as §4
[25] = Cytotoxicity against human Hs 578T cells; type: cell-based
[26] = system: HT-29; assay: Antiproliferative activity against human HT-29 cells by SRB assay; type: functional; how it was run: as §4
[27] = system: TK-10; assay: Antiproliferative activity against human TK10 cells by SRB assay; type: functional; how it was run: as §1
[28] = system: T47D; assay: Antiproliferative activity against human T47D cells by SRB assay; type: functional; how it was run: as §1
[29] = system: NCI-H522; assay: Antiproliferative activity against human NCI-H522 cells by SRB assay; type: functional; how it was run: as §4
[30] = system: SK-OV-3; assay: Antiproliferative activity against human SKOV3 cells by SRB assay; type: functional; how it was run: as §4
[31] = system: UACC-257; assay: Cytotoxicity against human UACC257 cells; type: cell-based; how it was run: as §3
[32] = system: HCT-15; assay: Cytotoxicity against human HCT15 cells; type: cell-based; how it was run: as §2
[33] = system: CAKI-1; assay: Cytotoxicity against human Caki1 cells; type: cell-based
[34] = system: OVCAR-4; assay: Antiproliferative activity against human OVCAR4 cells by SRB assay; type: functional; how it was run: as §4
[35] = system: EKVX; assay: Cytotoxicity against human EKVX cells; type: cell-based; how it was run: as §2
[36] = system: TK-10; assay: Cytotoxicity against human TK10 cells; type: cell-based; how it was run: as §3
[37] = system: A498; assay: Antiproliferative activity against human A498 cells by SRB assay; type: functional; how it was run: as §4
[38] = system: PC-3; assay: Antiproliferative activity against human PC3 cells by SRB assay; type: functional; how it was run: as §4
[39] = system: SR; assay: Cytotoxicity against human SR cells; type: cell-based; how it was run: as §3
[40] = system: NCI-H460; assay: Antiproliferative activity against human NCI-H460 cells by SRB assay; type: functional; how it was run: as §4
[41] = system: IGROV-1; assay: Antiproliferative activity against human IGROV1 cells by SRB assay; type: functional; how it was run: as §4
[42] = system: MDA-MB-231; assay: Antiproliferative activity against human MDA-MB-231 cells by SRB assay; type: functional; how it was run: as §4
[43] = system: LOX IMVI; assay: Antiproliferative activity against human LOXIMVI cells by SRB assay; type: functional; how it was run: as §4
[44] = system: COLO 205; assay: Antiproliferative activity against human COLO205 cells by SRB assay; type: functional; how it was run: as §4
[45] = system: SK-OV-3; assay: Cytotoxicity against human SKOV3 cells; type: cell-based
[46] = system: SNB-19; assay: Antiproliferative activity against human SNB19 cells by SRB assay; type: functional; how it was run: as §4
[47] = system: Malme-3M; assay: Antiproliferative activity against human MALME-3M cells by SRB assay; type: functional; how it was run: as §4
[48] = system: MCF7; assay: Antiproliferative activity against human MCF7 cells by SRB assay; type: functional; how it was run: as §4
[49] = system: MOLT-4; assay: Cytotoxicity against human MOLT4 cells; type: cell-based
[50] = system: NCI/ADR-RES; assay: Cytotoxicity against human NCI/ADR-RES cells; type: cell-based; how it was run: as §2
[51] = system: HCC 2998; assay: Antiproliferative activity against human HCC2998 cells by SRB assay; type: functional; how it was run: as §4
[52] = system: M14; assay: Antiproliferative activity against human M14 cells by SRB assay; type: functional; how it was run: as §4
[53] = system: M14; assay: Cytotoxicity against human M14 cells; type: cell-based
[54] = system: OVCAR-5; assay: Cytotoxicity against human OVCAR5 cells; type: cell-based; how it was run: as §2
[55] = system: NCI/ADR-RES; assay: Antiproliferative activity against human NCI/ADR-RES cells by SRB assay; type: functional; how it was run: as §4
[56] = system: HCC 2998; assay: Cytotoxicity against human HCC2998 cells; type: cell-based; how it was run: as §2

CC(C)C(/C=C/c1ccccc1)n1cc(/C=C/C(=O)NO)nn1 (stereo not given)
LC50 [1]: 71.4 µM | LC50 [2]: 9.53 µM | GI50 [3]: 0.213 µM | LC50 [4]: 3.85 µM | LC50 [5]: > 100 µM | GI50 [6]: 3.12 µM | LC50 [7]: 6.1 µM | LC50 [8]: 68.4 µM | GI50 [9]: 1.82 µM | LC50 [10]: 6.74 µM | LC50 [11]: 40.9 µM | GI50 [12]: 1.48 µM | LC50 [13]: 44.9 µM | LC50 [14]: > 100 µM | GI50 [15]: 0.351 µM | GI50 [16]: 1.53 µM | GI50 [17]: 0.642 µM | LC50 [18]: 46.5 µM | GI50 [19]: 0.317 µM | LC50 [20]: 58.3 µM | GI50 [21]: 0.728 µM | LC50 [22]: 8.21 µM | LC50 [23]: > 100 µM | GI50 [24]: 1.22 µM | LC50 [25]: > 100 µM | GI50 [26]: 0.827 µM | GI50 [27]: 0.531 µM | GI50 [28]: 1.24 µM | GI50 [29]: 0.582 µM | GI50 [30]: 1.49 µM | LC50 [31]: 88.3 µM | LC50 [32]: > 100 µM | LC50 [33]: 6.3 µM | GI50 [34]: 4.06 µM | LC50 [35]: > 100 µM | LC50 [36]: > 100 µM | GI50 [37]: 1.51 µM | GI50 [38]: 1.65 µM | LC50 [39]: > 100 µM | GI50 [40]: 0.761 µM | GI50 [41]: 1.08 µM | GI50 [42]: 1.97 µM | GI50 [43]: 1.18 µM | GI50 [44]: 0.932 µM | LC50 [45]: 27.8 µM | GI50 [46]: 2.41 µM | GI50 [47]: 0.311 µM | GI50 [48]: 1.32 µM | LC50 [49]: > 100 µM

O=C(/C=C/c1cn(C(/C=C/c2ccccc2)Cc2ccccc2)nn1)NO (stereo not given)
LC50 [1]: 61.6 µM | LC50 [2]: 34.2 µM | GI50 [3]: 0.624 µM | LC50 [4]: 5.97 µM | LC50 [5]: 46.7 µM | GI50 [6]: 1.68 µM | LC50 [7]: 8 µM | LC50 [8]: 28.6 µM | GI50 [9]: 0.258 µM | LC50 [10]: 6.45 µM | LC50 [11]: 6.57 µM | GI50 [12]: 0.65 µM | LC50 [13]: 9.4 µM | LC50 [14]: > 100 µM | GI50 [15]: 0.32 µM | GI50 [16]: 1.16 µM | GI50 [17]: 0.898 µM | LC50 [50]: > 100 µM | LC50 [18]: > 100 µM | GI50 [19]: 0.743 µM | LC50 [20]: 6.56 µM | GI50 [21]: 0.67 µM | GI50 [51]: 1.24 µM | LC50 [22]: 6.91 µM | LC50 [23]: > 100 µM | GI50 [24]: 1.93 µM | LC50 [25]: 74.6 µM | GI50 [26]: 0.547 µM | GI50 [27]: 0.827 µM | GI50 [28]: 0.411 µM | GI50 [29]: 0.386 µM | GI50 [30]: 1.98 µM | LC50 [31]: 93.7 µM | LC50 [32]: 74.5 µM | LC50 [33]: 6.25 µM | GI50 [34]: 1.75 µM | GI50 [52]: 1.18 µM | LC50 [35]: 87.4 µM | LC50 [36]: 12.9 µM | LC50 [53]: 16.5 µM | GI50 [37]: 1.16 µM | GI50 [38]: 1.52 µM | LC50 [39]: > 100 µM | LC50 [54]: 22.3 µM | GI50 [40]: 1.04 µM | GI50 [41]: 0.836 µM | GI50 [42]: 2.21 µM | GI50 [43]: 0.521 µM | GI50 [44]: 1.1 µM | LC50 [45]: 13.3 µM | GI50 [46]: 2 µM | GI50 [47]: 0.305 µM | GI50 [48]: 1.21 µM | GI50 [55]: 0.342 µM | LC50 [56]: 6.12 µM | LC50 [49]: > 100 µM
